Calls of active or inactive are those of the source. No cut-off for these calls is given here.
Key:
[1] = biological target: Beta-1 adrenergic receptor (Cavia porcellus, UniProt B0FL73); experiment: Inhibition of beta1-adrenergic receptor in guinea pig auricle assessed as reversal of isoproterenol-induced effect; conditions: read-out: pA2 (converted)
Felis catus [2] = experiment: Reversal of isoproterenol-induced increase in mean arterial blood pressure in cat assessed as pressor phase at 2.5 mg/kg, iv; type: functional
Felis catus [3] = experiment: Reversal of isoproterenol-induced increase in mean arterial blood pressure in cat assessed as depressor phase at 2.5 mg/kg, iv; type: functional
Felis catus [4] = experiment: Reversal of epinephrine-induced increase in mean arterial blood pressure in cat at 2.5 mg/kg, iv; type: functional
[5] = biological target: Beta-2 adrenergic receptor (Cavia porcellus, UniProt Q8K4Z4); experiment: Inhibition of beta2-adrenergic receptor in guinea pig tracheal chain assessed as reversal of isoproterenol-induced effect after 15 mins; parameters: species or system Trachea; conditions: read-out: pA2 (converted)
Sequence of Beta-2 adrenergic receptor (Q8K4Z4 whole entry): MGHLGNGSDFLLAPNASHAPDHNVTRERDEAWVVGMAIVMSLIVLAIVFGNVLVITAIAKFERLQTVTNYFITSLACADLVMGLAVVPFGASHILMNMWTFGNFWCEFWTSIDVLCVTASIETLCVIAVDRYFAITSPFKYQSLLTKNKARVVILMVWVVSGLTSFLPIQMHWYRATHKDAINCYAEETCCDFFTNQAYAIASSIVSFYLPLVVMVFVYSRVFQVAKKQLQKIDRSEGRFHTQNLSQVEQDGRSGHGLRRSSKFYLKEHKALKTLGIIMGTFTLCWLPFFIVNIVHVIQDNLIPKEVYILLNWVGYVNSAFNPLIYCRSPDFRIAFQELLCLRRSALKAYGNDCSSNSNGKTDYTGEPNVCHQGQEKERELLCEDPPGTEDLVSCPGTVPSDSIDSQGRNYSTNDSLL

[6] = biological target: Beta-2 adrenergic receptor (Cavia porcellus) (UniProt Q8K4Z4); experiment: Inhibition of beta2-adrenergic receptor in guinea pig tracheal chain assessed as reversal of isoproterenol-induced effect at 5.36 X 10^-9 M to 8.576 X 10^-8 M incubated for 15 mins followed by compound washout measured after 30 to 60 mins; conditions: Trachea
Sequence of Beta-2 adrenergic receptor (Cavia porcellus) (Q8K4Z4 whole entry, looked up): as the sequence (Q8K4Z4 whole entry) above

Cavia porcellus = experiment: Anesthetic effect in guinea pig at 0.1 % by intradermal wheal method; type: functional, organism-based
[7] = biological target: Beta-2 adrenergic receptor (Cavia porcellus) (UniProt Q8K4Z4); experiment: Competitive inhibition of beta2-adrenergic receptor in guinea pig tracheal chain assessed as reversal of isoproterenol-induced effect at 5.36 X 10^-9 M to 8.576 X 10^-8 M after 15 mins
Summary of the method: (§1)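 Isolated guinea pig tracheal chain in Krebs bicarbonate Ringer at 36.5 ± 0.5 °C, gassed with O2 containing 5% CO2. Tone raised with acetylcholine, then cumulative isoproterenol (1×10^-5 to 1×10^-4 M) given after 15-min antagonist exposure. pA2 by linear extrapolation; mean ± SE, n experiments.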

Heart = experiment: Antiarrhythmic activity against guinea pig auricle; type: functional, tissue-based; conditions: Cavia porcellus
Summary of the method: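 Electrically driven isolated guinea pig auricles (Dawes method).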

[8] = biological target: Beta-2 adrenergic receptor (Cavia porcellus) (UniProt Q8K4Z4); experiment: Competitive inhibition of beta2-adrenergic receptor in guinea pig tracheal chain assessed as reversal of isoproterenol-induced effect at 1.376 X 10^-7 M to 2.752 X 10^-7 M after 15 mins; summary of the method: as §1
[9] = biological target: Beta-2 adrenergic receptor (Cavia porcellus) (UniProt Q8K4Z4); experiment: Inhibition of beta2-adrenergic receptor in guinea pig tracheal chain assessed as reversal of isoproterenol-induced effect at 1.376 X 10^-7 M to 2.752 X 10^-7 M incubated for 15 mins followed by compound washout measured after 30 to 60 mins; conditions: Trachea
[10] = biological target: Beta-2 adrenergic receptor (Cavia porcellus) (UniProt Q8K4Z4); experiment: Competitive inhibition of beta2-adrenergic receptor in guinea pig tracheal chain assessed as reversal of isoproterenol-induced effect at 5.868 X 10^-7 M to […] after 15 mins; summary of the method: as §1
Ileum = experiment: Cholinolytic activity in guinea pig ileum at 2.94 X 10^-7 M to 1.176 X 10^-6 M in presence of acetylcholine; type: functional, tissue-based; conditions: Cavia porcellus
Summary of the method: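 Isolated guinea pig ileum in oxygenated Tyrode solution at 36.5 ± 0.5 °C. Acetylcholine used as spasmogen; antagonism of contraction by test agent assessed.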

[11] = biological target: Beta-2 adrenergic receptor (Cavia porcellus) (UniProt Q8K4Z4); experiment: Inhibition of beta2-adrenergic receptor in guinea pig tracheal chain assessed as reversal of isoproterenol-induced effect at 5.868 X 10^-7 M to […] incubated for 15 mins followed by compound washout measured after 30 to 60 mins; conditions: Trachea
Trachea = experiment: Cholinolytic activity in guinea pig trachea at 2.94 X 10^-7 M to 1.176 X 10^-6 M in presence of acetylcholine; type: functional, tissue-based; conditions: Cavia porcellus
Summary of the method: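 Guinea pig tracheal chain in Krebs bicarbonate Ringer at 36.5 ± 0.5 °C, gassed with O2/5% CO2. Acetylcholine responses examined in presence of test agent.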

[12] = biological target: Beta-2 adrenergic receptor (Cavia porcellus) (UniProt Q8K4Z4); experiment: Competitive inhibition of beta2-adrenergic receptor in guinea pig tracheal chain assessed as reversal of isoproterenol-induced effect at 3.44 X 10^-8 M to 1.376 X 10^-7 M after 15 mins; summary of the method: as §1
[13] = biological target: Beta-2 adrenergic receptor (Cavia porcellus) (UniProt Q8K4Z4); experiment: Inhibition of beta2-adrenergic receptor in guinea pig tracheal chain assessed as reversal of isoproterenol-induced effect at 3.44 X 10^-8 M to 1.376 X 10^-7 M incubated for 15 mins followed by compound washout measured after 30 to 60 mins; conditions: Trachea

Sequence of Beta-1 adrenergic receptor (B0FL73 whole entry): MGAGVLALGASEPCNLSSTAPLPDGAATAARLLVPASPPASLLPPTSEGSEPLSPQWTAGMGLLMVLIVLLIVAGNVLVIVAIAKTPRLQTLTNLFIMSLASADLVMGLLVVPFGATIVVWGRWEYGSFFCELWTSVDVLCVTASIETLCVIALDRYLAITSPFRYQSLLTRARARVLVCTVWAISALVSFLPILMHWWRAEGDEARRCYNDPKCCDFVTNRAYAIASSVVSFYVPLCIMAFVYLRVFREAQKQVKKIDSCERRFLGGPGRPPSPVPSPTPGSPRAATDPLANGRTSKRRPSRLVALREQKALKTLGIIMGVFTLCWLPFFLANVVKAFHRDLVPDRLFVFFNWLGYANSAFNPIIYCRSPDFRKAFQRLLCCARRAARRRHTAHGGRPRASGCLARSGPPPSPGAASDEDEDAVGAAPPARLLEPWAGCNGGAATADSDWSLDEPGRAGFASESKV

Structure (SMILES) | Kb [1] [µM] | Kb [5] [µM] | Activity (Cavia porcellus) | Activity (Felis catus [3]) [%] | Activity (Felis catus [4]) [%] | Activity (Heart) | also measured
CC1(C)NC1C(O)c1ccccc1 (stereo in doubt; 1b) [listing 1 of 2 here] | 344 | 0.0644 | – | – | – | – | Activity (Felis catus [2]; 2.5 mg/kg): 0%; Activity (Felis catus [3]; 2.5 mg/kg): 0%; Activity (Felis catus [4]; 2.5 mg/kg): 11.1%
CC1(C)NC1C(O)c1ccc2ccccc2c1 (stereo not drawn) | 344 | 0.00304 | inactive | -33 | 62 | inactive | inhibition [6]: inactive; Activity (Felis catus [2]): 0%; inhibition [7]: Active
CC1(C)NC1C(O)c1ccccc1 (stereo in doubt; 1a) [listing 1 of 2 here] | – | – | inactive | – | – | inactive | inhibition [8]: Active; inhibition [9]: inactive
CC1(C)NC1C(O)c1ccccc1 (stereo in doubt; 1a) [listing 2 of 2 here] | 43.2 | 0.0619 | – | – | – | – | Activity (Felis catus [2]; 2.5 mg/kg): 20%; Activity (Felis catus [3]; 2.5 mg/kg): -10%; Activity (Felis catus [4]; 2.5 mg/kg): 0%
CCN(CC)CCOC(=O)c1ccc(N)cc1 | – | – | inactive | – | – | inactive | –
CC1(C)NC1C(O)c1ccc(Cl)c(Cl)c1 (stereo not drawn) | 17.4 | 0.398 | Active | 0 | 0 | Active | Activity (Felis catus [2]): -16%; inhibition [10]: inactive; Activity (Ileum): Active; inhibition [11]: inactive; Activity (Trachea): Active
CC(C)NCC(O)COc1cccc2ccccc12 (stereo not drawn) [PROPRANOLOL] | – | – | – | -100 | 45 | inactive | –
CC1(C)NC1C(O)c1ccccc1 (stereo in doubt; 1b) [listing 2 of 2 here] | – | – | inactive | – | – | inactive | inhibition [12]: Active; inhibition [13]: inactive
